Experimental data published in ChEMBL document CHEMBL1124128, “Angiotensin-converting enzyme inhibitors. Mercaptan, carboxyalkyl dipeptide, and phosphinic acid inhibitors incorporating 4-substituted prolines” (J Med Chem, 1988).
Several values for one entry are separate records, joined by “and”; a condition that tells them apart may be missing. Equal values may be shown once. One block for each compound: values may come before it.

Experiments:
Rattus norvegicus [1] = assay: (§1) % Inhibition of angiotensin-I induced pressor response in normotensive rats after intravenous dosing of 0.05 umol/kg; type: functional
Procedure, shortened: (§2)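 Male Sprague–Dawley rats (225–275 g) fitted with indwelling abdominal aorta and vena cava catheters, recovered at least 2 weeks, then tested conscious and unrestrained. Aortic pressure was recorded directly. Pressor responses to AI (310 ng/kg iv) and AII (100 ng/kg iv) were taken before dosing. Compound was given iv in water or 5% NaHCO3, and responses were followed up to 70 min. Maximum % inhibition is the mean of four animals per dose.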

Rattus norvegicus [2] = assay: % Inhibition of angiotensin-I induced pressor response in normotensive rats after intravenous dosing of 0.15 umol/kg; type: functional
Procedure, shortened: (§3)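 Conscious, unrestrained male Sprague–Dawley rats (225–275 g) with indwelling aortic and vena caval catheters, allowed at least 2 weeks of recovery. Aortic pressure recorded directly. Baseline pressor responses to AI (310 ng/kg iv) and AII (100 ng/kg iv) were taken first. Compound was given iv in 0.1 mL water or 5% NaHCO3, and responses were followed for up to 70 min. Maximum % inhibition is the mean of four animals per dose.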

[3] = molecular target: T1, Angiotensin-converting enzyme (Rattus norvegicus) (UniProt P47820); assay: In vitro inhibition of rat Angiotensin I converting enzyme
T1 sequence (whole entry): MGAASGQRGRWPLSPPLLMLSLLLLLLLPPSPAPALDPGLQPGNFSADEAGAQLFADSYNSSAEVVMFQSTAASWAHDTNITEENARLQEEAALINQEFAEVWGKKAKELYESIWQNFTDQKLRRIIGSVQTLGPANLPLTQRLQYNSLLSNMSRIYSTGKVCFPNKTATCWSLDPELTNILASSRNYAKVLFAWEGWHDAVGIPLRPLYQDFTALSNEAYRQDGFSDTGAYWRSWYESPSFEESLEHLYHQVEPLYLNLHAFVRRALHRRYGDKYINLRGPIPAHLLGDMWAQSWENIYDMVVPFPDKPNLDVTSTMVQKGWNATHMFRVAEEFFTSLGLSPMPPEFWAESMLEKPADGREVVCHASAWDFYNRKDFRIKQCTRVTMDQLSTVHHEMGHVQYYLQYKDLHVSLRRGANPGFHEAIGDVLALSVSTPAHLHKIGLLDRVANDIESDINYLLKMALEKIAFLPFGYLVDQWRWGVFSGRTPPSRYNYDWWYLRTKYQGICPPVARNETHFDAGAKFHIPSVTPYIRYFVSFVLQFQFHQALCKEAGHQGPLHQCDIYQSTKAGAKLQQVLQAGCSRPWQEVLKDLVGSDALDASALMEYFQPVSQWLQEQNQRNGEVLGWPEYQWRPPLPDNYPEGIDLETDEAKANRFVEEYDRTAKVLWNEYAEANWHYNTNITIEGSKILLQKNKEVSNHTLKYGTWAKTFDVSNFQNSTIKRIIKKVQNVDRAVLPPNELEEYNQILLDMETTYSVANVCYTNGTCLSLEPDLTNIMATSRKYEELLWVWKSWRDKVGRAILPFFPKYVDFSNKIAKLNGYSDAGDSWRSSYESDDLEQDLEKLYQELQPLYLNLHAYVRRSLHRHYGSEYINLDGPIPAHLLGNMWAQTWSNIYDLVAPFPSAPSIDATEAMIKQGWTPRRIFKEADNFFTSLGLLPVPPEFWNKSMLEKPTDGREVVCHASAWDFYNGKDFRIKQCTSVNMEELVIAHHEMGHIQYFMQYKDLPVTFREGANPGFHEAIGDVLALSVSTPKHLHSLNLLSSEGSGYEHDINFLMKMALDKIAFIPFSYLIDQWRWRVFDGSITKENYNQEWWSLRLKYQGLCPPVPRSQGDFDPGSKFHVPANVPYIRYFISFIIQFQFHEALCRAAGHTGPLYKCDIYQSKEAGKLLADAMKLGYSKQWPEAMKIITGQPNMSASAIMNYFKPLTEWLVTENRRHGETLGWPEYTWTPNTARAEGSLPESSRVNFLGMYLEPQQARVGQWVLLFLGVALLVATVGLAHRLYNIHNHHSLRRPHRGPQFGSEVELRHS

Rattus norvegicus [4] = assay: (§4) % Inhibition of angiotensin-I induced pressor response in normotensive rats after peroral dosing of 15 umol/kg; type: functional; conditions: po
Procedure, shortened: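 Catheterized conscious male Sprague–Dawley rats (225–275 g). Baseline pressor responses to AI (310 ng/kg iv) and AII (100 ng/kg iv) were taken. Compound was given orally in 0.75 mL water, 5% NaHCO3 or 1% agar suspension, and AI/AII responses were followed for up to 280 min. Maximum % inhibition is the mean of four animals per dose.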

Rattus norvegicus [5] = assay: % Inhibition of angiotensin-I induced pressor response in normotensive rats after peroral dosing of 5 umol/kg; type: functional; conditions: po
Procedure, shortened: (§5)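 Conscious, unrestrained catheterized male Sprague–Dawley rats (225–275 g) had direct aortic pressure recording. Baseline pressor responses were taken to AI (310 ng/kg iv) and AII (100 ng/kg iv). Compound was given orally in water, 5% NaHCO3 or 1% agar suspension. AI and AII responses were then tracked up to 280 min. Maximum % inhibition is the mean response of four animals per dose.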

Rattus norvegicus [6] = assay: % Inhibition of angiotensin-I induced pressor response in normotensive rats after intravenous dosing of 0.5 umol/kg; type: functional; procedure, shortened: as §3
[7] = molecular target: T2, Angiotensin-converting enzyme (Oryctolagus cuniculus, UniProt P12822); assay: Inhibitory activity against rabbit lung angiotensin-1 converting enzyme
T2 sequence (P12822 whole entry): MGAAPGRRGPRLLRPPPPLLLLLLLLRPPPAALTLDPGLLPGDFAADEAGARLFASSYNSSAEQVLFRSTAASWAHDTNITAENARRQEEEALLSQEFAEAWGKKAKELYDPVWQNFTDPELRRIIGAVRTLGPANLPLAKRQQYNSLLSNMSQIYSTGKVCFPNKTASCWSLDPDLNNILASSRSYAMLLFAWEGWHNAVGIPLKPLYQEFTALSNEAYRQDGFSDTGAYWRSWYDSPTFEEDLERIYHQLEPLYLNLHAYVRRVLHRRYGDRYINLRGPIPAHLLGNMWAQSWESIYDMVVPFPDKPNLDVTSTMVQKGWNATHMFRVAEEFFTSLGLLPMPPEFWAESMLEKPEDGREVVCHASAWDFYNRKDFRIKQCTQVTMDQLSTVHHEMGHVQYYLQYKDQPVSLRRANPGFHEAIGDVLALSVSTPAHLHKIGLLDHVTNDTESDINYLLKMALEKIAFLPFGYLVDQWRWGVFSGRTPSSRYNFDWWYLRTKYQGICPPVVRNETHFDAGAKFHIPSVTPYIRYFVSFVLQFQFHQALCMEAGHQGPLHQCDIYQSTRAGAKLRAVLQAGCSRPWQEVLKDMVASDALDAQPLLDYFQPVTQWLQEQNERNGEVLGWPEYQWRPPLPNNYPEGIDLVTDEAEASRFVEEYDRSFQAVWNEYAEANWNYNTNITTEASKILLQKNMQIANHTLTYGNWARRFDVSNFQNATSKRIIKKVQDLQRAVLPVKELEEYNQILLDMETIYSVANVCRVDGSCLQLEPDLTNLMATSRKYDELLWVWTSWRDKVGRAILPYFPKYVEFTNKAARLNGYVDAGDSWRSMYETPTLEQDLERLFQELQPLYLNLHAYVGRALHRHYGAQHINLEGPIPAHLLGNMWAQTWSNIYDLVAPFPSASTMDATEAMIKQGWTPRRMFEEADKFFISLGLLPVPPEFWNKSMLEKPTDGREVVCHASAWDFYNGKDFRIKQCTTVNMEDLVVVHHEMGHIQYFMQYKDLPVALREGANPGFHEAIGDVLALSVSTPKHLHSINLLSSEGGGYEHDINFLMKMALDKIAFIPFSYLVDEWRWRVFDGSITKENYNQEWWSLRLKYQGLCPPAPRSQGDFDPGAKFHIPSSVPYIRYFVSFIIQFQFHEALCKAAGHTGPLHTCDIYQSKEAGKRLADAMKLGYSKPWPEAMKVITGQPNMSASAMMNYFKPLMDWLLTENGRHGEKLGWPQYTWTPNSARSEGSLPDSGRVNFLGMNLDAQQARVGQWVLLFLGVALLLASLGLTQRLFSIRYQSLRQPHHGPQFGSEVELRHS

Rattus norvegicus [8] = assay: % Inhibition of angiotensin-I induced pressor response in normotensive rats after intravenous dosing of 1.5 umol/kg; type: functional; procedure, shortened: as §3
Rattus norvegicus [9] = assay: (§6) % Inhibition of angiotensin-I induced pressor response in normotensive rats after intravenous dosing of 5 umol/kg; type: functional; procedure, shortened: as §2
Rattus norvegicus [10] = assay: as §4; type: functional; conditions: po; procedure, shortened: as §5; remark: listed apart in the source
Rattus norvegicus [11] = assay: % Inhibition of angiotensin-I induced pressor response in normotensive rats after peroral dosing of 0.5 umol/kg; type: functional; conditions: po; procedure, shortened: as §5
Rattus norvegicus [12] = assay: % Inhibition of angiotensin-I induced pressor response in normotensive rats after peroral dosing of 50 umol/kg; type: functional; conditions: po; procedure, shortened: as §5
Rattus norvegicus [13] = assay: % Inhibition of angiotensin-I induced pressor response in normotensive rats after peroral dosing of 1.5 umol/kg; type: functional; conditions: po; procedure, shortened: as §5
Rattus norvegicus [14] = assay: % Inhibition of angiotensin-I induced pressor response in normotensive rats after intravenous dosing of 0.015 umol/kg; type: functional; procedure, shortened: as §2
Rattus norvegicus [15] = assay: as §1; type: functional; procedure, shortened: as §3; remark: listed apart in the source
Rattus norvegicus [16] = assay: as §6; type: functional; procedure, shortened: as §3; remark: listed apart in the source
Rattus norvegicus [17] = assay: % Inhibition of angiotensin-I induced pressor response in normotensive rats after peroral dosing of 150 umol/kg; type: functional; conditions: po; procedure, shortened: as §5
Rattus norvegicus [18] = assay: % Inhibition of angiotensin-I induced pressor response in normotensive rats after peroral dosing of 0.15 umol/kg; type: functional; conditions: po; procedure, shortened: as §5

Structure (SMILES): O=C(O)[C@@H]1C[C@@H](C2CCCCC2)CN1C(=O)CP(=O)(O)CCCCc1ccccc1 [FOSINOPRILAT]
inhibition in vivo at 0.05 µmol/kg (Rattus norvegicus [1]): 21%
inhibition in vivo at 0.15 µmol/kg (Rattus norvegicus [2]): 68%
T50 [3]: 11 nM and 4 nM
inhibition in vivo at 15 µmol/kg (Rattus norvegicus [4]): 71%
inhibition in vivo at 5 µmol/kg (Rattus norvegicus [5]): 28%
inhibition in vivo at 0.5 µmol/kg (Rattus norvegicus [6]): 87%
Ki [7]: 1.5 nM

Structure (SMILES): C[C@H](CS)C(=O)N1CCC[C@H]1C(=O)O [CAPTOPRIL]
inhibition in vivo at 1.5 µmol/kg (Rattus norvegicus [8]): 91%
inhibition in vivo at 0.05 µmol/kg (Rattus norvegicus [1]): 18%
inhibition in vivo at 0.15 µmol/kg (Rattus norvegicus [2]): 66%
inhibition in vivo at 5 µmol/kg (Rattus norvegicus [9]): 93%
inhibition in vivo at 15 µmol/kg (Rattus norvegicus [10]): 78%
inhibition in vivo at 0.5 µmol/kg (Rattus norvegicus [11]): 42%
inhibition in vivo at 5 µmol/kg (Rattus norvegicus [5]): 79%
inhibition in vivo at 50 µmol/kg (Rattus norvegicus [12]): 93%
inhibition in vivo at 0.5 µmol/kg (Rattus norvegicus [6]): 87%
inhibition in vivo at 1.5 µmol/kg (Rattus norvegicus [13]): 61%

Structure (SMILES): CO[C@@H]1C[C@@H](C(=O)O)N(C(=O)CP(=O)(O)CCCCc2ccccc2)C1
inhibition in vivo at 0.015 µmol/kg (Rattus norvegicus [14]): 23%
T50 [3]: 100 nM
inhibition in vivo at 0.05 µmol/kg (Rattus norvegicus [15]): 33%
inhibition in vivo at 0.5 µmol/kg (Rattus norvegicus [6]): 73%

T50 [3]: 180 nM
Ki [7]: 15 nM
Structure (SMILES): O=C(O)[C@@H]1CCCN1C(=O)CP(=O)(O)CCCCc1ccccc1
inhibition in vivo at 1.5 µmol/kg (Rattus norvegicus [8]): 86%
inhibition in vivo at 5 µmol/kg (Rattus norvegicus [16]): 92%
inhibition in vivo at 15 µmol/kg (Rattus norvegicus [10]): 13%
inhibition in vivo at 50 µmol/kg (Rattus norvegicus [12]): 47%
inhibition in vivo at 0.5 µmol/kg (Rattus norvegicus [6]): 56%
inhibition in vivo at 150 µmol/kg (Rattus norvegicus [17]): 75%

Structure (SMILES): CCOC(=O)[C@H](CCc1ccccc1)N[C@@H](C)C(=O)N1CC2(C[C@H]1C(=O)O)SCCS2
inhibition in vivo at 0.5 µmol/kg (Rattus norvegicus [11]): 41%
inhibition in vivo at 0.15 µmol/kg (Rattus norvegicus [18]): 15%
inhibition in vivo at 1.5 µmol/kg (Rattus norvegicus [13]): 87%
